{"source": "ChEMBL document CHEMBL4622834", "about": "“Synthesis and antiproliferative activity of sulfonamide-based peptidomimetic calpain inhibitors” (Bioorg Med Chem, 2020)", "key": {"PC-3": {"system": "PC-3", "assay": "Antiproliferative activity against human PC3 cells assessed as inhibition of cell growth after 72 hrs by MTT assay", "type": "functional", "conditions": "PC-3, 72 h", "method_in_brief": "(§1)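 Cells seeded at 2,000–15,000/well, exposed to drug for 72 h at 37 °C, 5% CO2; untreated wells as negative control. MTT (5 mg/mL) added for the final 2–4 h; plates spun, formazan dissolved in DMSO, A595. Percent survival vs concentration fitted by nonlinear regression for IC50. Triplicate. PC3 grown in RPMI-1640, DU145 in EMEM, each with 10% FBS; DU145 tested at 1 and 2 µM.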"}, "B16-F1": {"system": "B16-F1", "assay": "Antiproliferative activity against mouse B16-F1 cells assessed as inhibition of cell growth after 48 hrs by sulforhodamine B colorimetric assay", "type": "functional", "conditions": "B16-F1, 48 h", "method_in_brief": "(§2)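 Melanoma cells in DMEM with 5% FBS, 1% penicillin/streptomycin, 0.05% insulin; 5000 cells/well in U-bottom wells. After 12 h medium changed and compound added at 8 concentrations for 48 h; Taxol positive control, cells plus medium as negative control. Fixed with 10% TCA, stained with 0.4% SRB in 1% acetic acid 30 min RT, dye released with 10 mM Tris base, A490. Triplicate, ±SEM.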"}, "A-375": {"system": "A-375", "assay": "Antiproliferative activity against human A375 cells assessed as inhibition of cell growth after 48 hrs by sulforhodamine B colorimetric assay", "type": "functional", "conditions": "A-375, 48 h", "method_in_brief": "as §2"}, "[1]": {"molecular_target": "T1, Calpain-1 catalytic subunit (Sus scrofa, UniProt P35750)", "T1 sequence (P35750 whole entry)": "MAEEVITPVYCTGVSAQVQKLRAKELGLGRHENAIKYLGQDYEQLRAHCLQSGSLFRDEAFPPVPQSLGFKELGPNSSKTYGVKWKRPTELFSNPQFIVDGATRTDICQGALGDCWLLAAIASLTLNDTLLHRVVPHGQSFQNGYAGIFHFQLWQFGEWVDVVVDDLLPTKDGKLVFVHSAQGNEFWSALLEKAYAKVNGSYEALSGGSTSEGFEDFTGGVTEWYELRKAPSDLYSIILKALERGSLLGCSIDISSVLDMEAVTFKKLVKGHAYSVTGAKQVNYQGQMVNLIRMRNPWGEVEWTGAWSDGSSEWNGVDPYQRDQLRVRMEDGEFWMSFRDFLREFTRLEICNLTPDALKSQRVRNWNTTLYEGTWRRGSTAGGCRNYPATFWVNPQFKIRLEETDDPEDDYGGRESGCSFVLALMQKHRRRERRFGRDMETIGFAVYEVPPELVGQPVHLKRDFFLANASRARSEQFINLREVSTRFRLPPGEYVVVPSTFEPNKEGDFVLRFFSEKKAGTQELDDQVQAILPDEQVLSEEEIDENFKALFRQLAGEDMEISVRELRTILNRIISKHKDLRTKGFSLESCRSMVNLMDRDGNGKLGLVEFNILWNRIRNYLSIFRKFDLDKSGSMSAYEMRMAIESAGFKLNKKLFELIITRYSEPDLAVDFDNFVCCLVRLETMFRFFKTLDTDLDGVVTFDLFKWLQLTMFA", "assay": "Inhibition of mu-calpain in porcine erythrocyte using Suc-Leu-Tyr-AMC as substrate by microtiter plate assay based Dixon plot analysis", "method_in_brief": "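Porcine erythrocyte µ-calpain (1 µg) in 50 mM Tris-HCl pH 7.4, 50 mM NaCl, 10 mM DTT, 1 mM EDTA, 1 mM EGTA, 5 mM CaCl2, with 0.2 mM or 1.0 mM Suc-Leu-Tyr-AMC and varying inhibitor in DMSO (2% total). Ki from Dixon plots of initial velocity (1/v vs inhibitor concentration), r above 0.95; no correction for slow binding or autolysis; mean of triplicates.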"}, "DU-145 [2]": {"system": "DU-145", "assay": "Antiproliferative activity against human DU145 cells assessed as inhibition of cell growth at 1 to 2 uM after 72 hrs by MTT assay", "type": "functional, cell-based", "method_in_brief": "as §1"}, "DU-145 [3]": {"system": "DU-145", "assay": "Antiinvasive activity against human DU145 cells assessed as inhibition of cell invasion after 48 hrs by matrigel cell invasion assay", "type": "functional, cell-based", "method_in_brief": "(§3)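 DU-145 cells (20,000) seeded in serum-free medium with 1% BSA in upper chamber, 37 °C for 24 h; lower chamber 10% FBS as chemoattractant. Upper medium then replaced with serum-free medium with or without compound at 1.0, 1.5 or 2.0 µM. After 48 h, non-invading cells swabbed off; invading cells fixed, stained, counted. Triplicate; expressed as percentage of untreated cells.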"}, "DU-145 [4]": {"system": "DU-145", "assay": "Antiinvasive activity against human DU145 cells assessed as inhibition of cell invasion at 2 uM after 48 hrs by matrigel cell invasion assay", "type": "functional", "conditions": "DU-145, 48 h", "method_in_brief": "as §3"}}, "note": "Activity calls are given as the source filed them. The calls are words filed in the database; no cut-off is given here. Where a SMILES comes first, the peptide text is derived from it. The star is where a group is joined. Cbz = O=C(OCc1ccccc1)*"}
{"smiles": "CC(C)C[C@H](NC(=O)[C@@H](NS(=O)(=O)c1ccc(/C=C/c2ccccc2)cc1)C(C)C)C(=O)C(N)=O", "values": [{"measurement": "GI50", "setting": "PC-3", "result": 6.02, "unit": "µM"}, {"measurement": "GI50", "setting": "B16-F1", "result": 17.2, "unit": "µM"}, {"measurement": "GI50", "setting": "A-375", "result": 16, "unit": "µM"}, {"measurement": "Ki", "setting": "[1]", "result": 0.009, "unit": "µM"}]}
{"smiles": "CC(C)C[C@@H](C=O)NC(=O)[C@@H](NS(=O)(=O)c1ccc(/N=N/c2ccccc2)cc1)C(C)C", "values": [{"measurement": "GI50", "setting": "PC-3", "result": 27.3, "unit": "µM"}, {"measurement": "GI50", "setting": "B16-F1", "result": 13.7, "unit": "µM"}, {"measurement": "GI50", "setting": "A-375", "result": 12.9, "unit": "µM"}, {"measurement": "Ki", "setting": "[1]", "result": 0.018, "unit": "µM"}]}
{"smiles": "CC(C)C[C@@H](C=O)NC(=O)[C@@H](NS(=O)(=O)c1ccc(/C=C/c2ccccc2)cc1)C(C)C", "values": [{"measurement": "GI50", "setting": "PC-3", "result": 23, "unit": "µM"}, {"measurement": "GI50", "setting": "B16-F1", "result": 10.3, "unit": "µM"}, {"measurement": "GI50", "setting": "A-375", "result": 9.4, "unit": "µM"}, {"measurement": "Ki", "setting": "[1]", "result": 0.014, "unit": "µM"}]}
{"smiles": "CC(C)C[C@H](NC(=O)[C@@H](NS(=O)(=O)c1ccc(/N=N/c2ccccc2)cc1)C(C)C)C(=O)C(N)=O", "values": [{"measurement": "Activity", "setting": "DU-145 [2]", "result": "inactive"}, {"measurement": "inhibition", "setting": "DU-145 [3]", "result": "Dose-dependent effect"}, {"measurement": "inhibition at 2 µM", "setting": "DU-145 [4]", "result": 80, "unit": "%"}, {"measurement": "GI50", "setting": "PC-3", "result": 24.1, "unit": "µM"}, {"measurement": "GI50", "setting": "B16-F1", "result": 18.7, "unit": "µM"}, {"measurement": "GI50", "setting": "A-375", "result": 22.2, "unit": "µM"}, {"measurement": "Ki", "setting": "[1]", "result": 0.016, "unit": "µM"}]}
{"smiles": "CC(C)[C@H](NC(=O)OCc1ccccc1)C(=O)N[C@H](C=O)Cc1ccccc1", "note": "(Cbz-Val-Phe-aldehyde)", "values": [{"measurement": "Ki", "setting": "[1]", "result": 0.01, "unit": "µM"}]}
{"smiles": "CC(C)C[C@@H](C=O)NC(=O)[C@@H]1CCCN1S(=O)(=O)c1ccc(/N=N/c2ccccc2)cc1", "values": [{"measurement": "GI50", "setting": "PC-3", "result": 5.6, "unit": "µM"}, {"measurement": "GI50", "setting": "B16-F1", "result": 13.6, "unit": "µM"}, {"measurement": "GI50", "setting": "A-375", "result": 4.1, "unit": "µM"}, {"measurement": "Ki", "setting": "[1]", "result": 0.273, "unit": "µM"}]}
{"smiles": "CC(=O)O[C@H]1C(=O)[C@@]2(C)[C@H]([C@H](OC(=O)c3ccccc3)[C@]3(O)C[C@H](OC(=O)[C@H](O)[C@@H](NC(=O)c4ccccc4)c4ccccc4)C(C)=C1C3(C)C)[C@]1(OC(C)=O)CO[C@@H]1C[C@@H]2O", "note": "[PACLITAXEL]", "values": [{"measurement": "GI50", "setting": "PC-3", "result": 0.03, "unit": "µM"}, {"measurement": "GI50", "setting": "B16-F1", "result": 0.02, "unit": "µM"}, {"measurement": "GI50", "setting": "A-375", "result": 0.01, "unit": "µM"}]}
